Reference: the M2OR odorant receptor database

What was measured:
Details in all cases: stereoisomer not certain
[1] = target: T1, OR10G2 (Homo sapiens) (UniProt Q8NGC3)
T1 sequence (whole entry): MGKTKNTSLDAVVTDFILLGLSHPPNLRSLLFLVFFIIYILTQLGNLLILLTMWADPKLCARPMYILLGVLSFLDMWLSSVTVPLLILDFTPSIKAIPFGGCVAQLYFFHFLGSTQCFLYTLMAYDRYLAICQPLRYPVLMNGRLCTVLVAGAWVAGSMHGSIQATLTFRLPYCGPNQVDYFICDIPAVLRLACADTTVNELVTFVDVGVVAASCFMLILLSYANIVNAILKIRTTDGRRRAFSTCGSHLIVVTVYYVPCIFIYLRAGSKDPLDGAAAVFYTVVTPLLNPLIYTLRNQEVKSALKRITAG
Procedure, shortened: (§1)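 Each entry records the cell line, G-protein, co-transfected protein and tags used. Methods varied with the source, often transient luciferase assays in mammalian cell lines. A receptor–molecule pair is called responsive (active) if the original authors judged its signal statistically different from baseline and non-responsive (inactive) otherwise.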

[2] = target: T2, OR10G3 (Homo sapiens) (UniProt Q8NGC4)
T2 sequence (whole entry): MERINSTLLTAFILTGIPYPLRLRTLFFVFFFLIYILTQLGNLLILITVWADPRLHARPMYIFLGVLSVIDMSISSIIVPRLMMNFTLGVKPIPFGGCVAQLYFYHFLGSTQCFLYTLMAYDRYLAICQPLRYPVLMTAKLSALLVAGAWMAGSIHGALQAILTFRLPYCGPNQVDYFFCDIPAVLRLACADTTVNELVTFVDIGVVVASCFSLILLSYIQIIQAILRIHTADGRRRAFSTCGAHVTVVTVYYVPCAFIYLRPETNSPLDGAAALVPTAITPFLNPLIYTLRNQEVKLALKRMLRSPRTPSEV
Procedure, shortened: as §1

[3] = target: T3, OR10G4 (Homo sapiens) (UniProt Q8NGN3)
T3 sequence (whole entry): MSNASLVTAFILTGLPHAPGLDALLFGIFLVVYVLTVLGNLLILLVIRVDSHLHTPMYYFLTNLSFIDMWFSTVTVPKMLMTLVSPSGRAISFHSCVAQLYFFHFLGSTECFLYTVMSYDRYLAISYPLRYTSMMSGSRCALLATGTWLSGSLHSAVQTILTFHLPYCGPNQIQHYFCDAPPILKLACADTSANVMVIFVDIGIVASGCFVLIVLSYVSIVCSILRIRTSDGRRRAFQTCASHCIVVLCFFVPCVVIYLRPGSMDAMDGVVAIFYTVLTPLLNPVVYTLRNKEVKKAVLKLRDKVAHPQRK
Procedure, shortened: as §1

[4] = target: T4, OR10G6 (Homo sapiens) (UniProt Q8NH81)
T4 sequence (whole entry): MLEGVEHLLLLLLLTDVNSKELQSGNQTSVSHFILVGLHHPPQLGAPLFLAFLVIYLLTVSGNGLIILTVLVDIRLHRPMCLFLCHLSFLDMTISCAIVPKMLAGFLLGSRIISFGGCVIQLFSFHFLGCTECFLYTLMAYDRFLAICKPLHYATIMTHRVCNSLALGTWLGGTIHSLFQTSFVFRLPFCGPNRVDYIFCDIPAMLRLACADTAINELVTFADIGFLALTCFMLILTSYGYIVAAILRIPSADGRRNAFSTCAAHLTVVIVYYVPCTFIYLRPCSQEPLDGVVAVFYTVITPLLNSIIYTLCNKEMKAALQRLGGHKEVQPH
Procedure, shortened: as §1

[5] = target: T5, OR10G7 (Homo sapiens) (UniProt Q8NGN6)
T5 sequence (whole entry): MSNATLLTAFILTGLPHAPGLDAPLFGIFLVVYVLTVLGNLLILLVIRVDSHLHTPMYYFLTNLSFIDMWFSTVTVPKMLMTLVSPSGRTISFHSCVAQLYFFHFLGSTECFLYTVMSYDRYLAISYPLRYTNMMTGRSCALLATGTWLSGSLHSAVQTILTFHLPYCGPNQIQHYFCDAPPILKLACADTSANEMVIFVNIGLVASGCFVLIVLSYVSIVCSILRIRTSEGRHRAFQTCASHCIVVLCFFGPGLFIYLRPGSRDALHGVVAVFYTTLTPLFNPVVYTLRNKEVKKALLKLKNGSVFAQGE
Procedure, shortened: as §1

[6] = target: T6, OR10G8 (Homo sapiens) (UniProt Q8NGN5)
T6 sequence (whole entry): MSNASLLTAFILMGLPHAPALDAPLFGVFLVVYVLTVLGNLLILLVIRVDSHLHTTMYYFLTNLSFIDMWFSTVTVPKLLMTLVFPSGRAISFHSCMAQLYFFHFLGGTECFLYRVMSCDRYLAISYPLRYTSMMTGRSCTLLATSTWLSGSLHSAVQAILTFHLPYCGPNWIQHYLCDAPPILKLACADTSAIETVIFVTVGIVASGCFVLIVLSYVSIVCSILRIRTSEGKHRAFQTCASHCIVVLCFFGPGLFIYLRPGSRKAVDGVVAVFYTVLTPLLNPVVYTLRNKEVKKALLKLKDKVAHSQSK
Procedure, shortened: as §1

[7] = target: T7, OR10G9 (Homo sapiens) (UniProt Q8NGN4)
T7 sequence (whole entry): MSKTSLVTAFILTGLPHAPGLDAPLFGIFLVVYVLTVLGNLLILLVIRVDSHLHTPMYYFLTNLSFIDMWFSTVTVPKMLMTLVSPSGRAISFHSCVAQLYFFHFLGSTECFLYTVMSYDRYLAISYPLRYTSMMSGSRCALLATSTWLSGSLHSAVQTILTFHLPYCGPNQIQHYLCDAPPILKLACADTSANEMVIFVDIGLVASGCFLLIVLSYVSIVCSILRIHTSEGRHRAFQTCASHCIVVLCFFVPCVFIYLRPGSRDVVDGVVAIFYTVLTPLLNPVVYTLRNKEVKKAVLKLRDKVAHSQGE
Procedure, shortened: as §1

[8] = target: T8, OR10H1 (Homo sapiens) (UniProt Q9Y4A9)
T8 sequence (whole entry): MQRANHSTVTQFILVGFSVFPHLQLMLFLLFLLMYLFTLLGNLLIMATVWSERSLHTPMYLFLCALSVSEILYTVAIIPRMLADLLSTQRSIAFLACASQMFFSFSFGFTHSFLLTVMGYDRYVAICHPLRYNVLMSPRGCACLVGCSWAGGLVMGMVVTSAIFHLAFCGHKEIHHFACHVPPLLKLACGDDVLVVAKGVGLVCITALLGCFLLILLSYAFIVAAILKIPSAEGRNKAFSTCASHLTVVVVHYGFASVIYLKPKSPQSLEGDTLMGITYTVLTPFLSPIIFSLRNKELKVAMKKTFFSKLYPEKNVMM
Procedure, shortened: as §1

[9] = target: T9, OR10H2 (Homo sapiens) (UniProt O60403)
T9 sequence (whole entry): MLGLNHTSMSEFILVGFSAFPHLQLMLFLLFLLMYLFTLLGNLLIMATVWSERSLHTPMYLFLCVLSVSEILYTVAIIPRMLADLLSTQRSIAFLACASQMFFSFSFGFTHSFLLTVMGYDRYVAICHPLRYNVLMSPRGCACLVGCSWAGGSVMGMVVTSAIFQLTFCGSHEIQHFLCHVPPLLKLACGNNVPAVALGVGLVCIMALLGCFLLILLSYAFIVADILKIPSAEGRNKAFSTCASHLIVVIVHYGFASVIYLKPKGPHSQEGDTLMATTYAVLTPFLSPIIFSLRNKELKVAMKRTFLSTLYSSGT
Procedure, shortened: as §1

[10] = target: T10, OR10H3 (Homo sapiens) (UniProt O60404)
T10 sequence (whole entry): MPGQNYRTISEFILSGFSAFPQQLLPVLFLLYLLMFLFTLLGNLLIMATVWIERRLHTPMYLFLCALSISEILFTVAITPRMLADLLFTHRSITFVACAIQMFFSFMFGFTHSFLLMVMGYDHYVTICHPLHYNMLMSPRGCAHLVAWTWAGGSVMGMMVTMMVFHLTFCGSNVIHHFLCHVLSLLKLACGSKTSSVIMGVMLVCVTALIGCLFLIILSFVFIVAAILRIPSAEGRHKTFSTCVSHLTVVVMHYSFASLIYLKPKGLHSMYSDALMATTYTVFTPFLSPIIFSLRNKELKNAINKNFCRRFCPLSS
Procedure, shortened: as §1

[11] = target: T11, OR10H4 (Homo sapiens) (UniProt Q8NGA5)
T11 sequence (whole entry): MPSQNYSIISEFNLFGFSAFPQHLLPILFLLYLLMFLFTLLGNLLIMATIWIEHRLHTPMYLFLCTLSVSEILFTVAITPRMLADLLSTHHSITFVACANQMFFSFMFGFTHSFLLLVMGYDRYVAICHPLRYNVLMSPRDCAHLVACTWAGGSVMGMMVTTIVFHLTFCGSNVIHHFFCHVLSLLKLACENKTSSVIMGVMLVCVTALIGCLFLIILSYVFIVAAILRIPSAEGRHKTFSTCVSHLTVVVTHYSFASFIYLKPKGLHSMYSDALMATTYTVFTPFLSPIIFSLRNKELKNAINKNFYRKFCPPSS
Procedure, shortened: as §1

[12] = target: T12, OR10H5 (Homo sapiens) (UniProt Q8NGA6)
T12 sequence (whole entry): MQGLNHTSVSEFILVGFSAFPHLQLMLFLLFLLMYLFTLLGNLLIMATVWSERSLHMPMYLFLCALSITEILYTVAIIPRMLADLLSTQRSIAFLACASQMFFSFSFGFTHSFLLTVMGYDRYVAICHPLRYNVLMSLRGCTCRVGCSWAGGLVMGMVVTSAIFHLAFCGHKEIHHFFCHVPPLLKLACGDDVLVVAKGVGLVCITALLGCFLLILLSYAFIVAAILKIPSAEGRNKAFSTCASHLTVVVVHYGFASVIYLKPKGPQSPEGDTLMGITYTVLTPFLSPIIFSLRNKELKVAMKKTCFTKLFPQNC
Procedure, shortened: as §1

[13] = target: T13, OR10J1 (Homo sapiens) (UniProt P30954)
T13 sequence (whole entry): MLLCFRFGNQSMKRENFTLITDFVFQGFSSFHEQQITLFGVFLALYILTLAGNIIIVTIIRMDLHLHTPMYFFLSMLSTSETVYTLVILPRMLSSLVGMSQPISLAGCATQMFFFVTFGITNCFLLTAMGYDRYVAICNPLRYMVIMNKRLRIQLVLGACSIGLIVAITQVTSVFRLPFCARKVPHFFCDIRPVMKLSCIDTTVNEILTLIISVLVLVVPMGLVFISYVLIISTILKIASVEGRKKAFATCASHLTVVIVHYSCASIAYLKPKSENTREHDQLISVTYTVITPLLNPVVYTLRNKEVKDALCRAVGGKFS
Procedure, shortened: as §1

[14] = target: T14, OR10J3 (Homo sapiens) (UniProt Q5JRS4)
T14 sequence (whole entry): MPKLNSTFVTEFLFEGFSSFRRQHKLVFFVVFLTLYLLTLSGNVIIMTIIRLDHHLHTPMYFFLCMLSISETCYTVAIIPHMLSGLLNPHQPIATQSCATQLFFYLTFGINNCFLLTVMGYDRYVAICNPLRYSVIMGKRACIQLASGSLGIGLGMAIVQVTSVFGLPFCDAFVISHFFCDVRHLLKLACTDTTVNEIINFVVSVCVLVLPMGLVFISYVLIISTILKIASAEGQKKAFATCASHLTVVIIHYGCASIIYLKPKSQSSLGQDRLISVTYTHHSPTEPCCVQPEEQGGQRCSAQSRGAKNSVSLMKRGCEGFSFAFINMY
Procedure, shortened: as §1

[15] = target: T15, OR10J5 (Homo sapiens) (UniProt Q8NHC4)
T15 sequence (whole entry): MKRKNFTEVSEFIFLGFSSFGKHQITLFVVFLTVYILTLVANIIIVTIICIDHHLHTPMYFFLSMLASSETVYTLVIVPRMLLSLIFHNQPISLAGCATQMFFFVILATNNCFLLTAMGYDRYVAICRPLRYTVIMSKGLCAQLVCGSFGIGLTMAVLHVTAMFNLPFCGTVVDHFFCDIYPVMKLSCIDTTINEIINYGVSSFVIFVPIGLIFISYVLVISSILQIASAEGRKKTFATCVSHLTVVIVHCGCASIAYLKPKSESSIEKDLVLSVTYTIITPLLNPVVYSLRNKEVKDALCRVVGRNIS
Procedure, shortened: as §1

[16] = target: T16, OR10K1 (Homo sapiens) (UniProt Q8NGX5)
T16 sequence (whole entry): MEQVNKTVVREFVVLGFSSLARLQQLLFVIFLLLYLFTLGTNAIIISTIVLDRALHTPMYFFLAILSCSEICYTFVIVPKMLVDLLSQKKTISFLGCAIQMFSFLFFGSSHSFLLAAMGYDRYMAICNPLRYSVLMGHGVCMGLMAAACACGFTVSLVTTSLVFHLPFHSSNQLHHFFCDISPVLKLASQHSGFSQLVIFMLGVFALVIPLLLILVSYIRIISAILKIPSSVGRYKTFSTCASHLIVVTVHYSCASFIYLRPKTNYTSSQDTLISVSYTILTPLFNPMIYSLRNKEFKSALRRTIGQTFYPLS
Procedure, shortened: as §1

[17] = target: T17, OR10P1 (Homo sapiens) (UniProt Q8NGE3)
T17 sequence (whole entry): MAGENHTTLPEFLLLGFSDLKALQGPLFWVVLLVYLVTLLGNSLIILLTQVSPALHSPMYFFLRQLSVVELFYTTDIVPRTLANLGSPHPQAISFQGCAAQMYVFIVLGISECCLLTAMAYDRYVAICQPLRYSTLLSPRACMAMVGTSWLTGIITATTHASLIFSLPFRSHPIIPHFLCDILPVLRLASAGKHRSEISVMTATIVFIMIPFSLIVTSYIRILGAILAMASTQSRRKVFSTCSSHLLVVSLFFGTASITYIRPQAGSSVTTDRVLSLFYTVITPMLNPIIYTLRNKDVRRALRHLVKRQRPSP
Procedure, shortened: as §1

[18] = target: T18, OR10Q1 (Homo sapiens) (UniProt Q8NGQ4)
T18 sequence (whole entry): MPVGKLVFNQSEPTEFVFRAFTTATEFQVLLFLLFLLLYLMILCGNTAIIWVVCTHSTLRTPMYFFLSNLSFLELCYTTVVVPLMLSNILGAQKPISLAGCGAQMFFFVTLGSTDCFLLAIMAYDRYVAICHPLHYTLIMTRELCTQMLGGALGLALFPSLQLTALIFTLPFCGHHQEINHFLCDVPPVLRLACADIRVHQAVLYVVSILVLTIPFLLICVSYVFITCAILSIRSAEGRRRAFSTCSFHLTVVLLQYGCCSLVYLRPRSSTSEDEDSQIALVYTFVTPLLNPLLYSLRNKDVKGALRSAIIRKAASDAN
Procedure, shortened: as §1

Measured: odorant receptor agonist call

CCCC(S)CCOC(C)=O (stereo not drawn)
inactive: all assays above
